Measured values from ChEMBL document CHEMBL4350999, “Enhanced tumor retention of NTSR1-targeted agents by employing a hydrophilic cysteine cathepsin inhibitor” (Eur J Med Chem, 2019).

Columns and labels:
[1] = Drug uptake in blood of SCID mouse xenografted with human HT-29 cells at 0.37 MBq/mouse, iv measured at 4 hrs using 177Lu labelled compound by gamma counter analysis; assay type: ADME, organism-based; details: in vivo
Outline: (§1)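 Female SCID mice bearing s.c. flank HT-29 xenografts (5 × 10^6 cells in Matrigel, ~80 mm3). Given 10 μCi (0.37 MBq) 177Lu conjugate i.v. by tail vein; groups sacrificed at 4, 24, 72 h. Tissues weighed and gamma-counted as %ID/g, excretion as %ID; n = 5, mean ± SD. Blocking arms: colchicine 1 mg/kg i.p. beforehand, or D-lysine 40 mg/kg co-injected.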

[2] = Drug uptake in heart of SCID mouse xenografted with human HT-29 cells at 0.37 MBq/mouse, iv measured at 4 hrs using 177Lu labelled compound by gamma counter analysis; assay type: ADME, organism-based; details: in vivo
Outline: (§2)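 Female SCID mice (5 weeks) bore s.c. flank xenografts of HT-29 cells (5 × 10^6 in Matrigel), used at about 80 mm3 (two weeks) and randomized. Each mouse received 10 μCi (0.37 MBq) of HPLC-purified 177Lu-conjugate via tail vein. Tissues were excised, weighed and gamma-counted, expressed as %ID/g; mean ± SD, n = 5.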

[3] = Drug uptake in lung of SCID mouse xenografted with human HT-29 cells at 0.37 MBq/mouse, iv measured at 4 hrs using 177Lu labelled compound by gamma counter analysis; assay type: ADME, organism-based; details: in vivo; outline: as §2
[4] = Drug uptake in spleen of SCID mouse xenografted with human HT-29 cells at 0.37 MBq/mouse, iv measured at 4 hrs using 177Lu labelled compound by gamma counter analysis; assay type: ADME, organism-based; details: in vivo
Outline: (§3)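 Female SCID mice (5 weeks old) received s.c. flank HT-29 cells (5 × 10^6 in Matrigel). At ~80 mm3, two weeks later, mice were randomized and given 10 μCi (0.37 MBq) of purified 177Lu conjugate i.v. by tail vein. Mice were killed at 4, 24 or 72 h. Tissues were weighed and gamma counted as %ID/g, mean ± SD, n = 5. Tumor-to-tissue ratios were calculated.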

[5] = Drug uptake in heart of SCID mouse xenografted with human HT-29 cells at 0.37 MBq/mouse, iv measured at 24 hrs using 177Lu labelled compound by gamma counter analysis; assay type: ADME, organism-based; details: in vivo; outline: as §2
[6] = Drug uptake in brain of SCID mouse xenografted with human HT-29 cells at 0.37 MBq/mouse, iv measured at 4 hrs using 177Lu labelled compound by gamma counter analysis; assay type: ADME, organism-based; details: in vivo; outline: as §2
[7] = Drug uptake in pancreas of SCID mouse xenografted with human HT-29 cells at 0.37 MBq/mouse, iv measured at 24 hrs using 177Lu labelled compound by gamma counter analysis; assay type: ADME, organism-based; details: in vivo; outline: as §2
[8] = Drug uptake in SCID mouse xenografted with human HT-29 cells assessed as tumour retention at 0.37 MBq/mouse, iv measured at 24 hrs using 177Lu labelled compound by gamma counter analysis; assay type: ADME, organism-based; details: in vivo; outline: as §1
[9] = Drug uptake in SCID mouse xenografted with human HT-29 cells assessed as tumour retention level at 0.37 MBq/mouse, iv measured at 4 hrs using 177Lu labelled compound by gamma counter analysis; assay type: ADME, organism-based; details: in vivo; outline: as §1
[10] = Drug uptake in spleen of SCID mouse xenografted with human HT-29 cells at 0.37 MBq/mouse, iv measured at 24 hrs using 177Lu labelled compound by gamma counter analysis; assay type: ADME, organism-based; details: in vivo; outline: as §3
[11] = Drug uptake in small intestine of SCID mouse xenografted with human HT-29 cells at 0.37 MBq/mouse, iv measured at 24 hrs using 177Lu labelled compound by gamma counter analysis; assay type: ADME, organism-based; details: in vivo; outline: as §2
[12] = Drug uptake in large intestine of SCID mouse xenografted with human HT-29 cells at 0.37 MBq/mouse, iv measured at 24 hrs using 177Lu labelled compound by gamma counter analysis; assay type: ADME, organism-based; details: in vivo; outline: as §2
[13] = Drug uptake in kidney of SCID mouse xenografted with human HT-29 cells at 0.37 MBq/mouse, iv measured at 24 hrs using 177Lu labelled compound by gamma counter analysis; assay type: ADME, organism-based; details: in vivo; outline: as §2
[14] = Drug uptake in muscle of SCID mouse xenografted with human HT-29 cells at 0.37 MBq/mouse, iv measured at 24 hrs using 177Lu labelled compound by gamma counter analysis; assay type: ADME, organism-based, Muscle tissue; details: in vivo; outline: as §2
[15] = Drug uptake in bone of SCID mouse xenografted with human HT-29 cells at 0.37 MBq/mouse, iv measured at 24 hrs using 177Lu labelled compound by gamma counter analysis; assay type: ADME, organism-based, Bone element; details: in vivo; outline: as §1
[16] = Drug excretion in SCID mouse xenografted with human HT-29 cells at 0.37 MBq/mouse, iv measured at 24 hrs using 177Lu labelled compound by gamma counter analysis; assay type: ADME, organism-based; details: in vivo; outline: as §1
[17] = Drug uptake in pancreas of SCID mouse xenografted with human HT-29 cells at 0.37 MBq/mouse, iv measured at 72 hrs using 177Lu labelled compound by gamma counter analysis; assay type: ADME, organism-based; details: in vivo; outline: as §2
[18] = Drug uptake in spleen of SCID mouse xenografted with human HT-29 cells at 0.37 MBq/mouse, iv measured at 72 hrs using 177Lu labelled compound by gamma counter analysis; assay type: ADME, organism-based; details: in vivo; outline: as §3
[19] = Drug uptake in small intestine of SCID mouse xenografted with human HT-29 cells at 0.37 MBq/mouse, iv measured at 72 hrs using 177Lu labelled compound by gamma counter analysis; assay type: ADME, organism-based; details: in vivo; outline: as §2
[20] = Drug uptake in kidney of SCID mouse xenografted with human HT-29 cells at 0.37 MBq/mouse, iv measured at 72 hrs using 177Lu labelled compound by gamma counter analysis; assay type: ADME, organism-based; details: in vivo; outline: as §2
[21] = Drug uptake in muscle of SCID mouse xenografted with human HT-29 cells at 0.37 MBq/mouse, iv measured at 72 hrs using 177Lu labelled compound by gamma counter analysis; assay type: ADME, organism-based, Muscle tissue; details: in vivo; outline: as §2
[22] = Drug uptake in brain of SCID mouse xenografted with human HT-29 cells at 0.37 MBq/mouse, iv measured at 72 hrs using 177Lu labelled compound by gamma counter analysis; assay type: ADME, organism-based; details: in vivo; outline: as §2
[23] = Drug uptake in SCID mouse xenografted with human HT-29 cells assessed as tumour retention level at 0.37 MBq/mouse, iv measured at 72 hrs using 177Lu labelled compound by gamma counter analysis; assay type: ADME, organism-based; details: in vivo; outline: as §1
[24] = Drug excretion in SCID mouse xenografted with human HT-29 cells at 0.37 MBq/mouse, iv measured after 72 hrs using 177Lu labelled compound; assay type: ADME, organism-based; details: in vivo; outline: as §1
[25] = Octanol-PBS buffer distribution coefficient, log D of 177Lu labelled compound at pH 7.4 by radiometric analysis; assay type: physicochemical
Outline: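 177Lu conjugate partitioned between 1-octanol and PBS pH 7.4. 100 μL aliquots from each layer were gamma counted, and LogD7.4 was calculated from the counts.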

[26] = 1-Octanol-PBS buffer distribution coefficient, log D of natEu labelled compound at pH 7.4 by time resolved fluorescence analysis; assay type: physicochemical
Outline: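 natEu-labelled conjugate (300 μg) in 0.2 mL PBS pH 7.4 partitioned against 0.2 mL 1-octanol; 100 μL aliquots from each layer dried under vacuum and taken up in water. Time-resolved fluorescence read at 590 nm with 380 nm excitation, and LogD7.4 calculated from the two layers.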

[27] = Drug uptake in heart of SCID mouse xenografted with human HT-29 cells at 0.37 MBq/mouse, iv measured at 72 hrs using 177Lu labelled compound by gamma counter analysis; assay type: ADME, organism-based; details: in vivo; outline: as §2

SMILES	Drug uptake [1] [% ID/g]	Drug uptake [2] [% ID/g]	Drug uptake [3] [% ID/g]	Drug uptake [4] [% ID/g]	Drug uptake [5] [% ID/g]	Drug uptake [6] [% ID/g]	Drug uptake [7] [% ID/g]	Drug uptake [8] [% ID/g]	Drug uptake [9] [% ID/g]	Drug uptake [10] [% ID/g]	Drug uptake [11] [% ID/g]	Drug uptake [12] [% ID/g]	Drug uptake [13] [% ID/g]	Drug uptake [14] [% ID/g]	Drug uptake [15] [% ID/g]	Drug excretion [16] [%ID]	Drug uptake [17] [% ID/g]	Drug uptake [18] [% ID/g]	Drug uptake [19] [% ID/g]	Drug uptake [20] [% ID/g]	further results
Cc1cc(O)cc(C)c1C[C@H](NC(=O)[C@@H]1CCCN1C(=O)[C@H](CCCNC(=N)N)NC(=O)[C@H](CCCNC(=N)N)N(C)C(=O)[C@@H]1CCCN1C(=O)[C@H](CCCCN)NC(=O)[C@@H](CO)NC(=O)[C@@H](CO)NC(=O)[C@@H](CO)NC(=O)[C@H](Cc1cn(CCNC(=O)[C@H](CCCNC(=N)N)NC(=O)[C@H](CC(C)C)NC(=O)CCC(=O)O)nn1)NC(=O)CN1CCN(CC(=O)O)CCN(CC(=O)O)CCN(CC(=O)O)CC1)C(=O)N[C@H](C(=O)N[C@@H](CC(C)C)C(=O)O)C(C)(C)C	0.01	0.13	0.37	1	0.01	0.02	0.11	4.4	5.6	1.6	1.9	0.73	39	0.05	0.15	84.7	0.08	0.8	1.07	15	Drug uptake [21]: 0.01 % ID/g; Drug uptake [22]: 0.01 % ID/g; Drug uptake [23]: 2.6 % ID/g; Drug excretion [24]: 91.6 %ID; logD [25]: -3.51; logD [26]: -3.71
Cc1cc(O)cc(C)c1C[C@H](NC(=O)[C@@H]1CCCN1C(=O)[C@H](CCCNC(=N)N)NC(=O)[C@H](CCCNC(=N)N)N(C)C(=O)[C@@H]1CCCN1C(=O)[C@H](CCCCN)NC(=O)[C@@H](CO)NC(=O)[C@@H](CO)NC(=O)[C@@H](CO)NC(=O)[C@H](Cc1cn(CC(=O)N[C@H](CO)C(=O)N[C@H](CO)C(=O)N[C@H](CO)C(=O)NCC(=O)NCCCC[C@H](NC(=O)[C@H](Cc2ccccc2)NC(=O)OCc2ccccc2)C(=O)NCCc2ccccc2)nn1)NC(=O)CN1CCN(CC(=O)O)CCN(CC(=O)O)CCN(CC(=O)O)CC1)C(=O)N[C@H](C(=O)N[C@@H](CC(C)C)C(=O)O)C(C)(C)C	0.83	1.1	4.3	19	0.6	0.11	0.77	5.1	8.4	18	5.6	2.6	55	0.38	1.8	56	0.68	18	3.2	28	Drug uptake [27]: 0.27 % ID/g; Drug uptake [21]: 0.12 % ID/g; Drug uptake [22]: 0.01 % ID/g; Drug uptake [23]: 3.4 % ID/g; Drug excretion [24]: 73 %ID
Cc1cc(C)c(C(=O)OCC(=O)[C@H](CCCCNC(=O)CNC(=O)[C@@H](CO)NC(=O)[C@@H](CO)NC(=O)[C@@H](CO)NC(=O)Cn2cc(C[C@H](NC(=O)CN3CCN(CC(=O)O)CCN(CC(=O)O)CCN(CC(=O)O)CC3)C(=O)N[C@H](CO)C(=O)N[C@H](CO)C(=O)N[C@H](CO)C(=O)N[C@@H](CCCCN)C(=O)N3CCC[C@H]3C(=O)N(C)[C@@H](CCCNC(=N)N)C(=O)N[C@@H](CCCNC(=N)N)C(=O)N3CCC[C@H]3C(=O)N[C@@H](Cc3c(C)cc(O)cc3C)C(=O)N[C@H](C(=O)N[C@@H](CC(C)C)C(=O)O)C(C)(C)C)nn2)NC(=O)[C@H](Cc2ccccc2)NC(=O)OCc2ccccc2)c(C)c1	1.22	1.4	4.5	16.1	0.9	0.09	0.6	10	7.8	17	5.5	2.1	62	0.35	1.5	35	0.6	17	4.3	45	Drug uptake [27]: 0.4 % ID/g; Drug uptake [21]: 0.15 % ID/g; Drug uptake [22]: 0.02 % ID/g; Drug uptake [23]: 6.3 % ID/g; Drug excretion [24]: 57 %ID; logD [25]: -1.95; logD [26]: -2.1
Cc1cc(O)cc(C)c1C[C@H](NC(=O)[C@@H]1CCCN1C(=O)[C@H](CCCNC(=N)N)NC(=O)[C@H](CCCNC(=N)N)N(C)C(=O)[C@@H]1CCCN1C(=O)[C@H](CCCCN)NC(=O)[C@@H](CO)NC(=O)[C@@H](CO)NC(=O)[C@@H](CO)NC(=O)[C@H](Cc1cn(CCNC(=O)[C@H](CCCNC(=N)N)NC(=O)[C@H](CC(C)C)NC(=O)C2OC2C(=O)O)nn1)NC(=O)CN1CCN(CC(=O)O)CCN(CC(=O)O)CCN(CC(=O)O)CC1)C(=O)N[C@H](C(=O)N[C@@H](CC(C)C)C(=O)O)C(C)(C)C (stereo not given in full)	0.02	0.14	0.53	1.4	0.08	0.01	0.18	6.2	6.4	1.7	3.2	1.1	80	0.04	1.1	69	0.15	1.9	2.3	46	Drug uptake [27]: 0.04 % ID/g; Drug uptake [21]: 0.03 % ID/g; Drug uptake [22]: 0.02 % ID/g; Drug uptake [23]: 3.9 % ID/g; Drug excretion [24]: 80.8 %ID; logD [25]: -3.78; logD [26]: -3.69
